Source: PubChem (The Scripps Research Institute Molecular Screening Center)
Compounds with a hit are over-represented: about 2.7% of the library has one in this group of screens.
PAFAH1B2 inh: PAFAH1B2 enzyme inhibitors, primary screen, biochemical, fluorescence polarization, human | Platelet-activating factor acetylhydrolase IB subunit alpha2 (Homo sapiens), P68402 | recombinant PAFAH1B2, FP-rhodamine activity probe | inhibition, % at 3.39 µM | 340,000 compounds, 1.2% hits | AID 492953, 2010;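 active = inhibition above the mean of all tested compounds plus 3 SD, cut at about 24% in these data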
PAFAH1B3 FP inh: PAFAH1B3 enzyme inhibitors, primary screen, biochemical, fluorescence polarization, human; 340,000 compounds, 0.28% hits; AID 492972, 2010; Platelet-activating factor acetylhydrolase IB subunit alpha1 (Homo sapiens), Q15102; inhibition, % at 3.39 µM; recombinant PAFAH1B3, FP-rhodamine probe;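 active = inhibition above the screen-wide average of all tested compounds plus 3 SD, cut at about 25% in these data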
Target sequence (Q15102 whole entry, looked up): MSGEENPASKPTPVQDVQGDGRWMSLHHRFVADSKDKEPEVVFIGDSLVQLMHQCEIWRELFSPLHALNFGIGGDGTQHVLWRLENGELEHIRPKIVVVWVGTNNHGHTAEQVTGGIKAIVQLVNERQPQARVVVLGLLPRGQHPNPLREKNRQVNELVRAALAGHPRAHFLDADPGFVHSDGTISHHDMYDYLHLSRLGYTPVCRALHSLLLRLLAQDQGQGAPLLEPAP
ARFGAP1 inh: inhibitors of rat ARFGAP1 GAP activity, primary screen, biochemical, fluorescence polarization, GDP tracer; ADP-ribosylation factor GTPase-activating protein 1 (Rattus norvegicus), Q62848; Arfgap1-stimulated ARF1 GTP hydrolysis, GDP FP detection; inhibition, % at 16.5 µM; 360,000 compounds, 0.26% hits; AID 651572, 2012;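 active = inhibition above a per-plate limit, mean inhibition of low control wells plus 3 SD, cut at about 25% in these data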
Target sequence (Q62848 1-136 limits assumed): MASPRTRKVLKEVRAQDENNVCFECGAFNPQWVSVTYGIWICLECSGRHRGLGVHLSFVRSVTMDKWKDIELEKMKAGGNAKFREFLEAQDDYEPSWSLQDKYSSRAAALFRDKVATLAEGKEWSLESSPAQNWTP
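Replicates: Single well per compound | Assay system: Truncated rat Arfgap1 GAP domain | Control set: No-Arfgap1 wells (100%) versus DMSO full-reaction wells (0%) | Times: Enzyme reaction 120 min at 25 °C after 20 min preincubation | Reagent: Human ARF1(Δ1-17)-GTP substrate | Measured by: Tracer-displacement fluorescence polarization with EDTA stop, 620/688 nm | Measure: Percent inhibition of Arfgap1-stimulated GTP hydrolysis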
ASAP1 inh: inhibitors of human ASAP1 ArfGAP activity, primary screen, biochemical, fluorescence polarization; ASAP1-stimulated ARF1 GTP hydrolysis, GDP FP detection; inhibition, % at 16.5 µM; 360,000 compounds, 0.19% hits; in the data active = inhibition above about 25%
pPAFAH inh: pPAFAH enzyme inhibitors, primary screen, biochemical, fluorescence polarization, human; recombinant pPAFAH, FP-rhodamine probe fluorescence polarization; Platelet-activating factor acetylhydrolase (Homo sapiens), Q13093; inhibition, % at 3.39 µM; 330,000 compounds, 1.5% hits;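 active = inhibition above the mean inhibition across the screen plus 3 SD, cut at about 25% in these data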;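 also: inhibitors block binding of the rhodamine activity-based probe so polarization drops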
PAFAH2 FP inh: PAFAH2 enzyme inhibitors, primary screen, biochemical, fluorescence polarization, human. recombinant PAFAH2, FP-rhodamine activity probe. Platelet-activating factor acetylhydrolase 2, cytoplasmic (Homo sapiens), Q99487. inhibition, % at 3.39 µM. AID 492956, 2010. 340,000 compounds, 0.99% hits;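 active = inhibition above the mean over all tested compounds plus 3 SD, cut at about 30% in these data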;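 also: inhibitors block probe labeling of enzyme so polarization drops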
ASAP1 inh confirm: ASAP1 GAP activity inhibitors, confirmation, biochemical, fluorescence polarization, human, triplicate. shares compounds with ASAP1 inh. ASAP1-stimulated Arf1 GTPase, GDP fluorescence polarization. inhibition, % at 16.5 µM. 620 compounds, 37% hits;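 active = mean inhibition over triplicates exceeds the hit threshold derived for the earlier primary screening run, cut at about 25% in these data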
ARFGAP1 confirm: ARFGAP1 inhibitor hit confirmation, biochemical, fluorescence polarization, triplicate. shares compounds with ARFGAP1 inh. ARFGAP1-stimulated ARF1 GTP hydrolysis, GDP tracer FP. inhibition, % at 16.5 µM. 890 compounds, 30% hits;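 active = average inhibition over triplicates above the hit cutoff set in the earlier primary screen, cut at about 25% in these data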
Numbers stand for hits; . = inactive; / = no result shown; + = active, no number.

SMILES	PAFAH1B2 inh	PAFAH1B3 FP inh	ARFGAP1 inh	ASAP1 inh	pPAFAH inh	PAFAH2 FP inh	ASAP1 inh confirm	others
CCOc1cc(/C=C2/NC(=S)NC2=O)ccc1OCc1ccc([N+](=O)[O-])cc1	.	.	.	29	.	.	.
COc1ccc([C@@H]2CC=C(C(=O)O)[C@H](c3ccccc3F)N2S(=O)(=O)c2ccccc2C)cc1	.	.	.	.	.	.	/
CC[C@H](CO)Oc1cc(NCc2ccc(Cl)c(Cl)c2)c2ncn(C(C)C)c2c1	.	.	.	26	.	.	.
CCNC(=O)C1(C)CCCN1Cc1ccccc1Cl (stereo not drawn)	/	/	.	.	/	/	/
COc1ccc(C(=O)C(=O)N2CCC(c3ccccc3)CC2)cn1	/	/	.	.	/	/	/
CC(=O)Nc1ccc(NC(=O)c2ccc(-c3ccc([N+](=O)[O-])cc3)o2)cc1	.	.	62.1	129.8	.	.	164.5	ARFGAP1 confirm=+
Cc1noc(C)c1S(=O)(=O)N(C)C[C@@H]1OCc2cnnn2CCCC(=O)N([C@@H](C)CO)C[C@@H]1C	/	/	.	.	/	/	/
O=C(Cn1c2ccccc2c(=O)c2ccccc21)N/N=C/c1cc([N+](=O)[O-])ccc1N1CCCCCC1	.	.	.	37	.	.	40
CCCCOc1cccc2c(=O)n(CC(=O)Nc3ccc4c(c3)OCCO4)ccc12	/	/	25.2	34.5	/	/	34.1	ARFGAP1 confirm=38.3
COc1ccccc1CC(=O)NC1CCCc2ccccc21 (stereo not drawn)	.	.	.	.	.	.	/
Nc1c(S(=O)(=O)c2cccs2)c2nc3ccccc3nc2n1Cc1ccccc1	.	.	.	26	.	.	.
C/C(=N\OCc1ccccc1)c1c(O)cc(C(C)C)n(-c2ccccc2)c1=O	.	.	.	.	.	.	/
Cn1c(=O)n(CCOc2ccc(Cl)cc2Cl)c2ccccc21	.	.	30.3	40.1	.	.	47.5	ARFGAP1 confirm=43.8
Cc1nc2nc[nH]n2c(=O)c1NS(C)(=O)=O	.	.	.	26	.	.	.
O=C(/C=C/c1ccco1)Nc1ccc(-c2nc3ccccc3[nH]2)cc1	.	.	87.7	28.1	.	.	70.8	ARFGAP1 confirm=139.1
COc1ccc(OC)c(C2SCCN2S(=O)(=O)c2cccc(C(F)(F)F)c2)c1 (stereo not drawn)	.	.	.	25	.	.	.
COC(=O)c1ccc(CC(=O)c2ccc(O)cc2O)o1	.	.	/	/	.	.	/
N#CC1C(=O)Nc2cccnc21 (stereo not drawn)	/	/	28.5	30.2	/	/	.	ARFGAP1 confirm=.
NS(=O)(=O)c1cccc(NS(=O)(=O)c2ccc(/C=C/C(=O)OCC(=O)c3ccc(Br)cc3)cc2)c1	.	.	.	.	.	.	/
Cc1nn(-c2ccc(F)cc2)c(Cl)c1/C=C/C(=O)OCC(=O)Nc1ccc(F)cc1F	.	.	.	.	.	.	/
O=C(NCC1CCCCC1)c1ccccc1[N+](=O)[O-]	.	.	.	.	.	.	/
COc1ccc(-n2c(SCC(N)=O)nnc2-c2ccc(NS(=O)(=O)c3ccc(C)cc3)cc2)cc1	.	.	.	.	.	.	/
